GPR7 antag: human neuropeptides B/W receptor 1 antagonism; actives 1.1% (n = 290,000); GPR7-expressing cells, fluorescence antagonist assay; AID 1861; inhibition, % at 4.4 µM; in the data active means inhibition above about 16%, passing the limit was not always enough;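 further: cells stimulated with the agonist NPW; 0% = agonist with vehicle and 100% = vehicle without agonist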
OX1R antag-1: antagonists of human orexin 1 receptor (OX1R); O43613; OX1R-expressing cells, FRET antagonist read-out; inhibition, % at 6.6 µM; actives 1.8% (n = 330,000); in the data active means inhibition mostly above about 38%, no sharp cut-off; inactive means mostly below about 40%;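 further: 0% = agonist challenge alone and 100% = reference antagonist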
Target sequence (O43613 whole entry, looked up): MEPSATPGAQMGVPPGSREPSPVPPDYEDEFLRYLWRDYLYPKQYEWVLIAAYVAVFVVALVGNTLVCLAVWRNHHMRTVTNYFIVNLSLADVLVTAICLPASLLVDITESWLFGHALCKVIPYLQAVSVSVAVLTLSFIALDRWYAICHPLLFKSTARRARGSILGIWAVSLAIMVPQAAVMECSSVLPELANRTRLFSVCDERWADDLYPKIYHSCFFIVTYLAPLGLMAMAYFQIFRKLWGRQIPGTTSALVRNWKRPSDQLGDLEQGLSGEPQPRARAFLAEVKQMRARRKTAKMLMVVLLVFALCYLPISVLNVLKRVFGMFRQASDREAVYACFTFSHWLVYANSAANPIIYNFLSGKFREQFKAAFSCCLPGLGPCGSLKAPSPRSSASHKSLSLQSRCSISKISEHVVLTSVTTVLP
OX1R antag-2: blocks the human orexin 1 receptor; O43613; CHO/OX1R cells, Fluo-8 calcium fluorescence, orexin A; inhibition, % at 5 µM; actives 0.43% (n = 330,000);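 active means inhibition above its plate's threshold, mean inhibition of all tested compounds on the plate plus 3 SD, cut at about 37% in these data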;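 further: 0% = orexin A challenge wells and 100% = SB-334867-A antagonist wells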
GalR3 antagonist: blocks the human galanin receptor 3; actives 0.44% (n = 360,000); inhibition, % at 3 µM; O60755; HEK293 GalR3-CNG cAMP membrane potential fluorescence; galR3 body fused to GalR1 C-terminus;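 active means inhibition above the screen-wide average plus 3 SD, cut at about 13% in these data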;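 further: forskolin and galanin both at EC90 stimulate the cells; cAMP rise reported by CNG channel membrane potential dye signal; 0% = forskolin plus galanin with DMSO and 100% = forskolin alone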
CHO parental Ca: signal in parental CHO cells, OX1R antagonist counter-screen. actives 0.63% (n = 330,000). parental CHO-K1, ATP-induced calcium, Fluo-8 fluorescence. inhibition, % at 5.6 µM. AID 463079;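 active means inhibition above that plate's mean sample inhibition plus 3 SD, cut at about 26% in these data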;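 further: 0% = ATP-challenged DMSO wells and 100% = DMSO wells without ATP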
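Test system: untransfected parental CHO cell line. Compound: one dose, 5.6 µM nominal. Detection: intracellular calcium via Fluo-8 no-wash fluorescent dye. Measure: % inhibition. Benchmarks: ATP-challenged DMSO wells low, unchallenged DMSO wells high.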
Active calls of the source: *; / = no result given. An excerpt weighted towards active compounds, which were near 3.1% of everything screened.

SMILES	GPR7 antag	OX1R antag-1	OX1R antag-2	GalR3 antagonist	CHO parental Ca
O=C(N/N=C/c1ccc(-c2ccc(Br)cc2)o1)c1ccc2c(c1)OCO2	20	36*	-15	-7	-2
CC(=O)N1CCN(C(=O)COC(=O)/C=C/c2ccccc2[N+](=O)[O-])CC1	/	37*	5	-4	1
CCCCCCCCCCCCCCCC[n+]1ccc(/C=N/O)cc1	1	38	58*	1	80*
COc1ccccc1CNS(=O)(=O)c1ccc(-c2cc(C)no2)cc1	8	66*	12	-1	-5
CC(C)(C)c1ccc(OCc2ccc(C(=O)NCc3cccnc3)o2)cc1	-7	8	20	-8	37*
CCOC(=O)CCCCCC(=O)Nc1ccc2c(c1)C(=O)N([C@H](C)CO)C[C@@H](C)[C@H](CN(C)Cc1ccc3c(c1)OCO3)O2	/	6	-20	-6	-13
CC(=O)Nc1ccc(N=c2cc([N+](=O)[O-])cc(Cl)n2O)cc1	5	66*	-5	-12	-2
O=C(Nc1c2ccccc2nc2ccccc12)C(Cl)(Cl)Cl	-11	69*	1	/	1
COc1ccc2c(CC(=O)N3CCN(S(=O)(=O)c4ccc(F)cc4)CC3)coc2c1	/	-2	-1	-2	-14
COc1ccc(CN2C[C@H](COCc3ccccc3)Oc3cccc(F)c3S2(=O)=O)cc1	/	/	/	-9	/
S=c1nc2ccccc2c2nc(-c3ccccc3Cl)[nH]n12	28	57*	-6	-4	-7
CCn1c(=O)c2ccccc2n2c(SCC(=O)NCc3cccs3)nnc12	-8	23	-17	-2	0
N#Cc1c(-c2ccc([N+](=O)[O-])cc2)nc2n(c1=O)CCS2	-4	65*	-5	-2	-3
COC(=O)Cc1c([C@H](C)[C@@H](OC)c2ccccc2Br)nnn1Cc1ccccc1	/	/	/	1	/
Cn1cc([C@]2(O)C(=O)Nc3cccc(Cl)c32)c2ccccc21	/	/	/	-7	/
COc1ccc2c(c1OC)C(=O)N1C(C(=O)O)Cc3c([nH]c4ccccc34)C21 (stereo not drawn)	6	75*	-9	-8	-23
C#CCNC(=O)C[C@@H]1C[C@@]2(C(=O)OC)CCCCC=C2N(CCCCCCCC)C1=O	/	/	/	-2	/
Cc1onc(-c2ccccc2Cl)c1C(=O)Nc1ccc(-c2cn3cccnc3n2)cc1	-8	46*	5	/	-8
COc1ccccc1C(=O)NC(=S)/C=C1/N(C)c2ccccc2C1(C)C	-14	36	48*	0	49*
Cc1ccc(CN2CCc3c(OCc4ccc(F)cc4)cccc3C2=O)cc1	2	19	-11	-6	-9
CCOC1=C2CN(S(=O)(=O)c3ccc(C)cc3)C(c3ccc(CC)cc3)CC2n2c(=O)n(-c3ccccc3)c(=O)n2C1 (stereo not drawn)	/	/	/	6	/
CC(C)c1ccc(NC(=O)CSC(C)c2nc3ccccc3c(=O)[nH]2)cc1 (stereo not drawn)	-16	63*	2	-2	-5
Cc1csc2c(N3CCN(C(=S)Nc4ccc(F)cc4F)CC3)ncnc12	6	25	24	-5	39*
Oc1ccccc1N1CCN(C(c2ccccc2)c2ccccc2)CC1	-13	13	-39	-8	-21
CCOC(=O)c1cnc2c([N+](=O)[O-])cnn2c1C	-4	21	0	-9	-2
SMILES	GPR7 antag	OX1R antag-1	OX1R antag-2	GalR3 antagonist	CHO parental Ca
COc1cccc(Cn2cccc(NC(=O)Nc3ccc(C#N)cc3)c2=O)c1	-4	32	52*	0	47*
Cn1cc([N+](=O)[O-])c(C(=O)N/N=C/c2ccncc2)n1	-12	75*	8	0	4
O=C(O)c1ccc(-n2nncc2-c2ccco2)cc1	-16	-4	-23	-8	-8
CC(C)(C)c1ccc(Cn2c(=N)n(CC(O)c3ccco3)c3ccccc32)cc1 (stereo not drawn)	24*	-12	-16	/	3
Cc1cc(C(=O)Nc2ccc(Cl)cc2)c(C)n1Cc1cccs1	-5	15	-15	-1	-21
CCCCCCCCN1C(=O)[C@@H](CC(=O)NCCc2ccccc2OC)C[C@@]2(C(=O)OC)C1=C[C@H](C1CCCC1)O[C@@H]2C	/	/	/	-5	/
NS(=O)(=O)c1ccc(CCNC(=O)c2ccc3c(c2)N(Cc2ccccc2)CCS3)cc1	-5	70*	-6	-2	-7
CCCCOCCCNc1ncnc2c1[nH]c1ccccc12	16	52*	8	-6	43*
Cc1ccc(-c2nn(-c3ccc(F)cc3)cc2C(=O)N2CCN(C3CCS(=O)(=O)C3)CC2)cc1 (stereo not drawn)	/	-3	-14	-6	-11
O=C(CCCSc1ccccc1)Nc1ccc(Cl)c(S(=O)(=O)N2CCOCC2)c1	/	32*	35	-5	10
C=CCN1C[C@H](COC(=O)CSc2ccccc2)Oc2cccc(F)c2S1(=O)=O	/	/	/	-3	/
C[C@@H]1CN([C@@H](C)CO)C(=O)c2cc(NC(=O)C3CCCCC3)ccc2O[C@@H](C)CCCCO[C@@H]1CN(C)Cc1ccncc1	/	/	/	-6	/
O=C(CN1C(=O)NC(CCc2ccccc2)C1=O)NC1CC1 (stereo not drawn)	24*	7	-1	-5	-7
Cc1onc(-c2c(Cl)cccc2Cl)c1-c1nc2cc(Cl)ccc2c(=O)o1	-2	/	/	-4	/
O=[N+]([O-])c1ccc(-c2nnc3cccc(Cl)n23)cc1	-6	49*	-18	-9	-7
O=C(C(=O)N1CCN(C(=O)C2CCCC2)CC1)c1cccc(C(F)(F)F)c1	/	/	/	-3	/
O=S(=O)(NCc1ccc2c(c1)OCO2)c1ccc2c(c1)oc1ccccc12	-5	44*	19	-11	-9
C=CCNC(=O)CSc1nc2ccccc2c(=O)n1CCc1ccc(OC)c(OC)c1	-12	/	/	-9	/
COC(=O)C1=C(C)N(Cc2ccccc2)C(=NCCc2c[nH]c3ccccc23)N[C@H]1c1ccccc1	/	12	26	/	-7
NC(=O)C1CCN(c2nc(-c3ccc(F)cc3)cs2)CC1	/	57*	-4	-1	-6
Cc1ccc(-n2nnnc2SCC(=O)c2cc(C)n(CC3CCCO3)c2C)cc1 (stereo not drawn)	/	10	-16	1	-11
Cn1c(=O)c(C(=O)NNC(=O)c2cccc(Cl)c2)c(O)c2ccccc21	4	19	44*	-8	47*
Cc1c(C(=O)N2CCOCC2)c(S(=O)(=O)N2CCN(c3ccc(Cl)cc3)CC2)c(C)n1C	-13	4	-12	-1	-3
COc1ccc(CCNC(=O)c2cc(S(=O)(=O)N3CCCCC3)ccc2Cl)cc1	/	/	/	-2	/
CON(Cc1ccccc1)S(=O)(=O)c1ccccc1Br	/	/	/	-8	/
COc1cc(/C=C/c2nnc3c4ccccc4ncn23)cc(OC)c1OC	15	65*	-3	-5	-3
COc1ccc2cc(Br)ccc2c1CC(=O)NC(C)(C)C	-9	61	-3	-1	54*
Cc1c(C(=O)Nc2nonc2-c2ccc(F)cc2)oc2ccc(F)cc12	-17	49*	0	0	2
Cc1ccc2c(CSc3nnnn3C)cc(=O)oc2c1	-11	62*	-16	0	-1
Nc1cc(C(=O)OCC(=O)Nc2cccc(S(=O)(=O)N3CCOCC3)c2)ccc1Cl	/	4	-8	-7	-9

Source: PubChem BioAssay (The Scripps Research Institute Molecular Screening Center)
